Shown are actives, neighbours in structure and some others; about 1.7% of the full set was active somewhere.
LMPTP block = blocks human LMPTP phosphatase; recombinant LMPTP-A, OMFP fluorogenic substrate, fluorescence intensity; inhibition, % at 20 µM; actives 0.22% (n = 360,000); AID 651560;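 active = compounds that cut the enzyme signal by at least half of the control window in the single-dose screen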;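 also: plate controls were DMSO wells with enzyme plus substrate for no effect and substrate without enzyme for full effect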
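Test system: LMPTP-A phosphatase enzyme. Amount: LMPTP-A at 0.625 nM final in the reaction. Reagent: OMFP substrate, 400 µM final. Times: 50 min at room temperature. Signal: endpoint fluorescence intensity from OMFP dephosphorylation. Read-out basis: % inhibition. Benchmarks: no-enzyme and uninhibited controls.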
Scp-1 inhibitor = Scp-1 (human) phosphatase inhibition; Q9GZU7; Recombinant Scp1, phosphopeptide, malachite green phosphate absorbance; inhibition, % at 20 µM; actives 0.88% (n = 340,000); AID 493091;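 active = inhibition above about 50% at 20 µM, limit read from the data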;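 also: plate controls were DMSO wells with enzyme for no effect and wells lacking enzyme for full effect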
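Test system – truncated SCP-1 phosphatase (76-261aa) · Reagent – Phosphorylated 17-residue peptide substrate · Incubation – 45 min room-temperature reaction, 5 min colour, 30 min stabiliser · Detection – colorimetric phosphate reagent with accelerator and stabiliser, absorbance at 630 nm · Measure – % inhibition at 20 µM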
STEP block = blocks human striatal-enriched tyrosine phosphatase | AID 588621 | actives 0.25% (n = 360,000) | inhibition, % at 20 µM | recombinant STEP, OMFP fluorogenic substrate, fluorescence | P54829;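 active = inhibition at 20 µM, scaled per plate between control wells, above about 37%, limit read from the data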;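 also: 0% = DMSO with enzyme and substrate and 100% = substrate only without enzyme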
Target sequence (P54829 whole entry, looked up): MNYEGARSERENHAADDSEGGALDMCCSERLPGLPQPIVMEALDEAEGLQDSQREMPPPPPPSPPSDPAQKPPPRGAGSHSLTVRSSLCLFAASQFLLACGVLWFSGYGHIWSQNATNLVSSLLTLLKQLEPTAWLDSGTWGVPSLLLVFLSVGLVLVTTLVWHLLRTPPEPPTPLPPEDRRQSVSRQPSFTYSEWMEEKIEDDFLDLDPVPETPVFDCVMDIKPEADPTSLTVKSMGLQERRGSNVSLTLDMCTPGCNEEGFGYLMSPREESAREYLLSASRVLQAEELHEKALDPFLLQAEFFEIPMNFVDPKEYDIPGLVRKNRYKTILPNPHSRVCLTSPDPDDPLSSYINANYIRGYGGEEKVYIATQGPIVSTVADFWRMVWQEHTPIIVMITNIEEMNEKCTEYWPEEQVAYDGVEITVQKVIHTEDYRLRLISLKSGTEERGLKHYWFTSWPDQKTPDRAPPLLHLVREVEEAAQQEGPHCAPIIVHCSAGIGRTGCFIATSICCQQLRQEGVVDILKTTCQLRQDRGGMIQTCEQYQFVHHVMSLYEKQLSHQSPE
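Test system: STEP tyrosine phosphatase / Reagent: OMFP at 25 µM / Doses: 20 µM, 1% DMSO / Read-out: percent inhibition scaled to no-enzyme and uninhibited-enzyme controls, plate-pattern corrected / Detection: FITC-channel fluorescence of OMFP product / Medium: Bis-Tris buffer pH 6.0, 2.5 mM DTT, 0.005% Tween 20 / Schedule: 20 min at room temperature, dark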
DNMT1 inh = blocks human DNA methyltransferase DNMT1; DNMT1 molecular beacon, Hinp1I cleavage, fluorescence; inhibition (reported as % activation of signal), % at 10 µM; actives 0.83% (n = 360,000); AID 588458; in the data active = inhibition above about 50%
SUMO1-SIM PPI = alters human SUMO1 binding to SIM partners; P63165; SUMO1 binding to a labelled peptide, TR-FRET, 1 h; inhibition, % at 20 µM; actives 0.33% (n = 360,000); in the data active = inhibition above about 37%
Target sequence (P63165 whole entry, looked up): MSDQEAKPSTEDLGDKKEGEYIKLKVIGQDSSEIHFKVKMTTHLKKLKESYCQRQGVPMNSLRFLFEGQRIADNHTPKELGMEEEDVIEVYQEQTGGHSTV
Scp-1 conf = confirmation of human Scp-1 phosphatase inhibitors | shares compounds with Scp-1 inhibitor | recombinant SCP-1 catalytic domain, phosphate release, malachite green absorbance | inhibition, % at 20 µM | actives 61% (n = 2,500);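 also: plate controls were DMSO with enzyme for no effect and buffer wells lacking enzyme for full effect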
MG interference = interferes with malachite green readout, flagging false Scp-1 hits; apparent inhibition (interference), % at 20 µM; shares compounds with Scp-1 inhibitor; 2,500 tested, under 10 active; Colorimetric interference counterscreen, malachite green absorbance 630 nm;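 also: compounds added after enzyme reaction finished so only phosphate colour detection is probed; plate controls were DMSO wells with completed Scp-1 reaction for no effect and substrate wells lacking enzyme for full effect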
Scp1 DSF = Scp-1 (human) binding by thermal shift. shares compounds with Scp-1 inhibitor. Recombinant SCP1, Sypro Orange thermal shift Tm. thermal shift relative to vanadate control, % at 40 µM. actives 25% (n = 1,500). AID 540329;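 active = substances whose mean melting-temperature shift, as a percentage of the reference inhibitor's shift, reaches about 5.3%, limit read from the data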;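 also: 0% = Tm of DMSO wells and 100% = Tm with sodium orthovanadate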
* hit, by the source's call; / = no result shown.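 The calls were made as follows, unless noted: active = inhibition of at least 30% at 20 µM; inactive = the rest.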

SMILES	LMPTP block	Scp-1 inhibitor	STEP block	DNMT1 inh	SUMO1-SIM PPI	Scp-1 conf	MG interference	Scp1 DSF
NCCCCC(=O)O	-3	54*	-3	-2	1	-7	-11	/
COc1ccc(NC(=O)Cc2ccc(C)c(C)c2)cc1Cl	0	-2	-8	0	1	/	/	/
COc1ccc(Cl)cc1S(=O)(=O)N1CCC(C(=O)NCC2CCCO2)CC1 (centres undefined)	0	-10	1	2	-4	/	/	/
CCn1c(CNC(=O)COc2ccc(C(C)C)cc2)nnc1SCC(=O)Nc1cc(F)ccc1C	-1	85*	-2	1	2	46*	-17	-6
COc1ccc(CCCNC(=O)C2Cc3c(-c4ccccc4)ccnc3O2)cc1 (centres undefined)	1	/	-1	3	0	/	/	/
COc1cc(F)ccc1S(=O)(=O)N1CCN(c2ccccc2)CC1	-2	-3	2	-1	3	/	/	/
CC(C)c1ccc2oc(-c3ccc(NC(=O)c4ncn[nH]4)cc3)nc2c1	3	91*	13	37	47*	53*	-7	-14
O=C(CSc1ncn(-c2ccccc2)n1)Nc1nc2c(s1)CCCC2	4	79*	7	36	11	64*	-8	-1
CCCCNC(=O)c1ccc2nc(-c3ccco3)c(-c3ccco3)nc2c1	48	53*	3	81*	40*	51*	-6	13*
CC(C)(C)NC(=O)CN(Cc1ccccc1)S(=O)(=O)c1ccccc1	-3	4	2	3	4	/	/	/
Cc1ccccc1NC(=O)CCN1CCN(Cc2ccccc2)CC1	-2	-2	-4	-2	-1	/	/	/
CC[N+]1=CN(c2ccccc2)C(C)=CC1(C)C	-3	78*	-3	-4	2	86*	-12	-24
Cc1ccc(OCC(=O)N/N=C\c2ccc(O)c([N+](=O)[O-])c2)c([N+](=O)[O-])c1	-5	67*	1	1	-13	42*	-4	9.8*
CCc1cc(=O)oc2cc(OC(C)C(=O)N3CC[C@@]4(O)CCCC[C@H]4C3)ccc12 (some centres undefined)	0	/	6	0	3	/	/	/
C[C@H]1CNC(=O)c2c(C(=O)NC3CCN(C(=O)OC(C)(C)C)CC3)ncn21	-1	/	-2	-1	2	/	/	/
O=C(CSc1ccc2nnc(-c3ccccc3)n2n1)NCc1ccco1	0	55*	11	2	3	17	-24	/
CCOc1ccc(S(=O)(=O)NCc2ccccc2Cl)cc1C(N)=O	-1	0	-4	-3	2	-21	-19	/
Cc1cccc(-c2nc(S(=O)(=O)c3ccccc3)c(N3CCOCC3)o2)c1	1	54*	-1	-4	6	0	4	/
Cc1cccc(C)c1NC(=O)C1(C)CN(S(C)(=O)=O)CC(=O)N1CCc1ccccc1F (centres undefined)	-1	/	/	/	-2	/	/	/
C[C@H](CO)N1C[C@H](C)[C@@H](CN(C)Cc2ccccc2)Oc2c(NS(=O)(=O)c3cn(C)cn3)cccc2C1=O	-1	69*	2	-2	-4	-4	-13	/
CCOC(=O)c1sc(NC(=O)CSc2nncs2)c(C(=O)OCC)c1C	0	52*	1	-9	3	-10	-16	/
Cc1ccc(NC(=O)CN2C(=O)N/C(=C/c3ccccc3OCc3cccc(C(=O)O)c3)C2=O)cc1	1	25	0	3	-17	/	/	/
CC1(c2nc3ccccc3[nH]2)c2ccccc2C(=O)N1Cc1ccccc1 (centres undefined)	1	/	/	/	0	/	/	/
COc1cccc(N2CCN(S(=O)(=O)c3ccc4ccccc4c3)CC2)c1	3	13	3	2	2	/	/	/
Nc1nc(SCC(=O)NCCC(c2ccccc2)c2ccccc2)n[nH]1	/	-12	/	/	/	/	/	/
SMILES	LMPTP block	Scp-1 inhibitor	STEP block	DNMT1 inh	SUMO1-SIM PPI	Scp-1 conf	MG interference	Scp1 DSF
O=C(COC(=O)c1ccc(F)cc1F)NC(=O)Nc1ccc2c(c1)OCCO2	0	-9	-3	-3	-1	/	/	/
Cc1ccc(C(=O)c2coc3c2C(=O)C(=O)c2ccccc2-3)cc1	1	-10	18	-6	-22	/	/	/
Cc1nc2ccc(C(=O)O)cc2c2c1CC(C)S2 (centres undefined)	0	79*	7	54*	16	61*	-10	4
O=C(Cc1ccc(Br)cc1)NNC(=O)Nc1ccc(Cl)cc1	0	63*	1	26	3	62*	-3	4
C[N+]1(C2CCC3CCCC2C3O)CCCCC1 (centres undefined)	0	96*	-1	1	0	78*	-21	-5
Cc1c(CCC(=O)O)c(=O)oc2c(C)c3occ(-c4ccc(Br)cc4)c3cc12	90*	67*	22	12	52*	66*	-28	-6
O=C(COC(=O)CNC(=O)c1ccccc1)NCc1ccc2c(c1)OCO2	0	67*	-1	-1	4	-16	-19	/
COc1ccc(C(=O)NCCc2c[nH]c3ccc(OC)cc23)cc1	-1	-19	0	-4	6	/	/	/
COc1ccc(-c2csc(C(O)c3ccccc3)n2)cn1 (centres undefined)	-1	/	-2	-1	1	/	/	/
O=C(CSc1nc2cccnc2n1Cc1ccccc1)N1CCCC1	0	2	0	1	-3	/	/	/
CC1=NN(c2nc(-c3ccc(C)cc3)cs2)C(=O)C1N=Nc1cccc(O)c1 (centres undefined)	3	-4	2	-8	16	/	/	/
O=C(Nc1nc2ccc(F)cc2s1)c1cccc(S(=O)(=O)N2CCc3ccccc32)c1	3	-12	-1	-8	1	/	/	/
O=C(Nc1nc2ccsc2c(=O)s1)c1ccc(F)cc1	65*	96*	98*	12	1	51*	-10	-6
CCOc1ccccc1NC(=O)Nc1cc(S(=O)(=O)N(C)C)ccc1C	-1	73*	-2	-1	1	-5	-5	/
CCN1/C(=C2\C(=O)N(c3ccccc3)N=C2C)C=Cc2cc(C)ccc21	-1	58*	2	4	-26	-14	-20	/

Screening results as filed in PubChem.
